What all share (format): functional
One test relates to Staphylococcus aureus. Briefly: Antibacterial activity against Staphylococcus aureus ATCC 6538 at 10 ug after 24 hrs by agar disk diffusion assay. The settings on record: ATCC 6538, 24 h, read-out: IZ. Put shortly: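 Sterile 6 mm paper discs were loaded with ligand solution freshly prepared in DMSO and placed on inoculated agar. The inoculum came from broth cultures: bacteria in Nutrient Broth at 30 °C for 24 h, yeasts in Malt Extract Broth for 48 h. Plates were incubated at 35 °C for 24 h (bacteria) or 25 °C for 72 h (yeasts). A DMSO solvent control and a reference antibiotic disc were included on each plate.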

The next test relates to Listeria monocytogenes. Briefly: Antibacterial activity against Listeria monocytogenes ATCC 15313 at 10 ug after 24 hrs by agar disk diffusion assay. The settings on record: ATCC 15313, 24 h, read-out: IZ. Summed up: (§1)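 Disk diffusion with sterile 6 mm discs loaded with DMSO solutions of the test agents and placed on inoculated agar. Bacteria were pre-grown in Nutrient Broth at 30 °C for 24 h, and plates were incubated at 35 °C for 24 h. Each plate carried a reference antibiotic disc matched to the organism, and a DMSO-only solvent control was run.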

Test [1] deals with Mycolicibacterium smegmatis. Briefly: Antibacterial activity against Mycobacterium smegmatis CCM 2067 at 10 ug after 24 hrs by agar disk diffusion assay. The following applies: CCM 2067, 24 h, read-out: IZ. Summed up: as §1
A further test has as its system Pseudomonas aeruginosa. Briefly: Antibacterial activity against Pseudomonas aeruginosa ATCC 27853 at 10 ug after 24 hrs by agar disk diffusion assay. The settings on record: ATCC 27853, 24 h, read-out: IZ. Put shortly: as §1
Another test relates to Escherichia coli. Briefly: Antibacterial activity against Escherichia coli ATCC 11230 at 10 ug after 24 hrs by agar disk diffusion assay. The following applies: ATCC 11230, 24 h, read-out: IZ. Put shortly: as §1
A further test relates to Micrococcus luteus. Briefly: Antibacterial activity against Micrococcus luteus La 2971 at 10 ug after 24 hrs by agar disk diffusion assay. The settings on record: La 2971, 24 h, read-out: IZ. Summed up:
as §1

The next test concerns Bacillus cereus. Briefly: Antibacterial activity against Bacillus cereus ATCC 7064 at 10 ug after 24 hrs by agar disk diffusion assay. The following applies: ATCC 7064, 24 h, read-out: IZ. Put shortly: as §1
Another test relates to Proteus vulgaris. Briefly: Antibacterial activity against Proteus vulgaris ATCC 8427 at 10 ug after 24 hrs by agar disk diffusion assay. The following applies: ATCC 8427, 24 h, read-out: IZ. Put shortly: as §1
The next test concerns Klebsiella pneumoniae. Briefly: Antibacterial activity against Klebsiella pneumoniae UC57 at 10 ug after 24 hrs by agar disk diffusion assay. The settings on record: UC57, 24 h, read-out: IZ. Summed up:
as §1

With `CC1(C)S[C@@H]2[C@H](NC(=O)[C@H](N)c3ccccc3)C(=O)N2[C@H]1C(=O)O` [AMPICILLIN], the zone of inhibition at 10 µg/disc was 16 mm in the test on Staphylococcus aureus; 12 mm in the test with Listeria monocytogenes; 21 mm in test [1]; 32 mm in the test with Pseudomonas aeruginosa; 12 mm with Escherichia coli; 16 mm in the test with Micrococcus luteus. For the same molecule, the zone of inhibition at 10 µg/disc with Bacillus cereus came to 10 mm; with Proteus vulgaris it was 12 mm; in the test on Klebsiella pneumoniae, 14 mm.
